High-throughput results as filed in PubChem BioAssay.
TNF death inh: TNF-alpha cell death inhibition in Jurkat FADD-/- cells; Jurkat FADD-/- TNF necroptosis rescue, ATP luminescence, 24 h; 0 = TNF only, 100 = no-TNF cells; activation (protection from cell death), % at 10 µM; AID 463075; 220,000 tested, 0.068% active;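 active = activation, meaning protection from cell death, of at least 50% relative to plate controls; inactive = activation below 50%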;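 note: necroptosis triggered by 40 ng/mL TNF-alpha added together with compound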
p97 ATPase inh: human p97 ATPase inhibition. recombinant p97 ATPase, Kinase-Glo ATP luminescence, 3 h. inhibition, % at 8 µM. 220,000 tested, 0.42% active. AID 1481; in the data active = inhibition above about 15%
PfM18AAP inh-1: PfM18AAP enzyme inhibition; recombinant PfM18AAP, H-Glu-NHMec fluorogenic cleavage; inhibition, % at 7.35 µM; 290,000 tested, 1.2% active; AID 1822;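 active = inhibition above the campaign mean inhibition over all tested compounds plus 3 SD, cut at about 28% in these data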
Wee1 stabilizer: inhibitors of human Wee1 degradation | P30291 | HeLa Luc-Wee1K328M stability, luciferase luminescence; 100% = proteasome inhibitor MG132 effect | reporter increase, % at 5 µM | 220,000 tested, 1.2% active;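 active = activation above the mean of all tested compounds plus 3 SD, set per screening run, cut at about 8.8% in these data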;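 note: cells exposed to compound for 20 h before luminescence read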
RBBP9 inh: blocks human serine hydrolase RBBP9; O75884; recombinant RBBP9, FP-Rh probe fluorescence polarization; inhibition, % at 7.94 µM; 220,000 tested, 0.2% active;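 active = inhibition above the campaign mean of all tested compounds plus 3 SD, cut at about 14% in these data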
Target sequence (O75884 whole entry, looked up): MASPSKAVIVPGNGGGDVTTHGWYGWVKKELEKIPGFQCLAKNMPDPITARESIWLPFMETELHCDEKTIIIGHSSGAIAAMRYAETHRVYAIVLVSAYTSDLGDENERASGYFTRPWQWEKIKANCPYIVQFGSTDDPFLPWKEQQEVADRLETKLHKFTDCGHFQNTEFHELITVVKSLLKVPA
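Test system – recombinant human RBBP9 · Input – RBBP9 2.5 µM in dispensing solution, pre-mixing · Medium – Tris buffer pH 8.0, NaCl, Pluronic · Schedule – preincubation 30 min plus labeling 45 min at 25 °C · Measured by – fluorescence polarization · Measure – % inhibition · Controls – DMSO and no-protein wells · Replicates – one well per compound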
L929 necroptosis: L929 zVAD cell death inhibition | L929 zVAD necroptosis rescue, ATP luminescence, 24 h; with zVAD 60 µM | viability rescue, % at 10 µM | 220,000 tested, 0.38% active | AID 1377;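 active = activation, scaled between plate controls, above about 75%, limit read from the data; inactive = activation under that limit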
PfM18AAP inh-2: PfM18AAP inhibition, confirmation. shares compounds with PfM18AAP inh-1. recombinant PfM18AAP, H-Glu-NHMec fluorogenic cleavage. inhibition, % at 7.35 µM. 2,400 tested, 28% active. AID 2170;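 active = mean inhibition over replicate wells above the hit cutoff set for the earlier primary screen, cut at about 29% in these data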
CTSL1 counter: Cathepsin L (human) inhibition, confirmation; shares compounds with PfM18AAP inh-1; purified cathepsin L1, Z-Leu-Arg-MCA fluorescence; inhibition, % at 5.96 µM; 2,400 tested, under 10 active; AID 2178;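 active = average inhibition across replicates above the hit cutoff set in the earlier primary screen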
Target sequence (P07711 whole entry, looked up): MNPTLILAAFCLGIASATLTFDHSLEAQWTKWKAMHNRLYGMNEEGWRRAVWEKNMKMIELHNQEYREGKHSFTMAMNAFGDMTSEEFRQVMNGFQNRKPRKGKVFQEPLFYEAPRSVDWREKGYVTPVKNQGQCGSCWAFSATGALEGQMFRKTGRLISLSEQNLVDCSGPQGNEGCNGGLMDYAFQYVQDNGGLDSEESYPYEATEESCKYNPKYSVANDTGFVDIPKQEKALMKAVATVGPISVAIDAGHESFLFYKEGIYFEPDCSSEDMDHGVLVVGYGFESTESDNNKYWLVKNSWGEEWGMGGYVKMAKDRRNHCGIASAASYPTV
Each line names hits and unclear results; the compound was inactive in the other large screens (follow-up assays come after a bar, where shown). An excerpt weighted towards active compounds, which were near 2.7% of everything screened.

CC(C)C(=O)Nc1cc2c3c(c1)CCN3C(=O)CC2	none (no result: TNF death inh, p97 ATPase inh, Wee1 stabilizer, RBBP9 inh, L929 necroptosis)
Cc1ccc(NC(=O)NCCN2CCCCC2)cc1	none (no result: TNF death inh, p97 ATPase inh, Wee1 stabilizer, RBBP9 inh, L929 necroptosis)
CCCC[n+]1c2ccccc2cc2ccccc21	PfM18AAP inh-1 38 (no result: TNF death inh, p97 ATPase inh, Wee1 stabilizer, RBBP9 inh, L929 necroptosis) | PfM18AAP inh-2 inactive | CTSL1 counter inactive
Cc1ccc(O)c(NC(=O)/C=C/C(=O)O)c1	PfM18AAP inh-1 33 | PfM18AAP inh-2 inactive | CTSL1 counter inactive
CC(=S)/C=C1\Sc2ccccc2N1C	PfM18AAP inh-1 37 | PfM18AAP inh-2 inactive | CTSL1 counter inactive
O=C(Nc1ccc2c(c1)OCCO2)c1cncc(Br)c1	none
COc1ccc2nc3cc(Cl)ccc3c(Nc3cc(C(C)C)c(O)cc3C)c2c1	none
CC(=O)CCC(=O)OCC(=O)c1ccc(C(F)(F)F)cc1	none
COc1cccc2sc3ccc(NCCC4CCCN4C)cc3c(=O)c12 (centres undefined)	PfM18AAP inh-1 33 (no result: TNF death inh, p97 ATPase inh, Wee1 stabilizer, RBBP9 inh, L929 necroptosis) | PfM18AAP inh-2 inactive | CTSL1 counter inactive
O=C(CSc1nnc(-c2ccccc2Br)o1)Nc1nncs1	PfM18AAP inh-1 44 | PfM18AAP inh-2 inactive | CTSL1 counter inactive
COc1ccc(-c2oc(NC(=O)CSc3ncn[nH]3)c(C#N)c2-c2ccc(OC)cc2)cc1	PfM18AAP inh-1 73.1 | PfM18AAP inh-2 inactive | CTSL1 counter inactive
CCCc1nnc(SCC(=O)O)n1CC	none
C=CCN1CCc2nc(N)sc2CC1	none
Cc1ccccc1NC(=O)OCc1cccnc1Oc1ccc(Cl)cc1	none
COc1ccccc1CNC(=O)CCNS(=O)(=O)c1cccc2nonc12	none (no result: TNF death inh, p97 ATPase inh, Wee1 stabilizer, RBBP9 inh, L929 necroptosis)
N#Cc1c(/N=C/C=C/c2ccccc2)sc2c1CCCC2	PfM18AAP inh-1 34.9 | PfM18AAP inh-2 inactive | CTSL1 counter inactive
Cc1csc(SCC(=O)NCc2ccccc2)n1	none
Cc1ccc(NS(=O)(=O)c2cc(NC(=O)c3ccc4c(c3)NC(=O)CS4)ccc2C)c(C)c1	PfM18AAP inh-1 48 | PfM18AAP inh-2 inactive | CTSL1 counter inactive
CC(=O)c1sc2nsc(SCCN3CCCCC3)c2c1N	PfM18AAP inh-1 33 | PfM18AAP inh-2 inactive | CTSL1 counter inactive
N#C/C(Cn1c[n+](NC(=O)Nc2ccccc2)cn1)=N/O	PfM18AAP inh-1 47 | PfM18AAP inh-2 inactive | CTSL1 counter inactive
O=C(N[C@@H](Cc1ccccc1)C(=O)O)c1ccc(C(F)(F)F)cc1	none
N#Cc1c(SCc2cccc(Cl)c2)sc(C(=O)c2ccccc2)c1N	none
O=C(NC(=S)N1CCN(C(c2ccccc2)c2ccccc2)CC1)c1ccc(S(=O)(=O)N2CCOCC2)cc1	none
CCOC(=O)c1c(C)oc2ccc(OC(=O)COc3c(F)c(F)c(F)c(F)c3F)cc12	none (no result: L929 necroptosis)
CCOC(=O)c1sc(N/N=C/c2cc(Br)c(O)c(OC)c2)nc1C	PfM18AAP inh-1 37 (no result: TNF death inh, p97 ATPase inh, Wee1 stabilizer, RBBP9 inh, L929 necroptosis) | PfM18AAP inh-2 inactive | CTSL1 counter inactive
CCN1/C(=C/C=C/C=C/C=C/c2sc3ccccc3[n+]2CC)Sc2ccccc21	PfM18AAP inh-1 40 (no result: TNF death inh, p97 ATPase inh, Wee1 stabilizer, RBBP9 inh, L929 necroptosis) | PfM18AAP inh-2 inactive | CTSL1 counter inactive
COC(=O)Cc1ccc2sc(-c3ccccc3)nc2c1	none
NNc1nccc(Nc2ccccc2C(=O)O)n1	PfM18AAP inh-1 43.0 | PfM18AAP inh-2 inactive | CTSL1 counter inactive
O=C1CC(N2CCN(c3ccc(O)cc3)CC2)C(=O)N1c1ccc2c(c1)OCO2 (centres undefined)	PfM18AAP inh-1 31.9 | PfM18AAP inh-2 inactive | CTSL1 counter inactive
Fc1cccc(CSc2nc3ncccc3[nH]2)c1	none
COc1ccc(C(=O)OCC(=O)c2ccc(C3CCCCC3)cc2)cc1	none
CCOc1cc(N2CCOCC2)c(OCC)cc1NC(=O)COC(=O)COc1ccc(C#N)cc1	none (no result: TNF death inh, p97 ATPase inh, Wee1 stabilizer, RBBP9 inh, L929 necroptosis)
COc1cc(C(=O)Nn2cnnc2)ccc1OC(F)F	PfM18AAP inh-1 45.0 (no result: TNF death inh, p97 ATPase inh, Wee1 stabilizer, RBBP9 inh, L929 necroptosis) | PfM18AAP inh-2 inactive | CTSL1 counter inactive
CC1(C)CC(=O)C=C(NNC(=O)c2ccc(N)cc2)C1	PfM18AAP inh-1 48 | PfM18AAP inh-2 inactive | CTSL1 counter inactive
CCOc1ccc(CCNC(=O)c2cn(C)c3ccc(S(=O)(=O)N4CCOCC4)cc3c2=O)cc1OCC	none (no result: TNF death inh, p97 ATPase inh, Wee1 stabilizer, RBBP9 inh, L929 necroptosis)
O=S(=O)(NNC(=S)Nc1ccc(S(=O)(=O)Nc2ncccn2)cc1)c1ccc(Br)cc1	PfM18AAP inh-1 41.0 (no result: TNF death inh, p97 ATPase inh, Wee1 stabilizer, RBBP9 inh, L929 necroptosis) | PfM18AAP inh-2 inactive | CTSL1 counter inactive
O=C(NNc1ccc(-c2csnn2)cc1)c1ccccc1C(F)(F)F	PfM18AAP inh-1 40.4 | PfM18AAP inh-2 inactive | CTSL1 counter inactive
Oc1ccc(-c2csc(Nc3ccccn3)n2)c(O)c1	PfM18AAP inh-1 34 (no result: TNF death inh, p97 ATPase inh, Wee1 stabilizer, RBBP9 inh, L929 necroptosis) | PfM18AAP inh-2 inactive | CTSL1 counter inactive
O=C(O)CCCC(=O)N1N=C(c2ccccc2)CC1c1ccc2nccnc2c1 (centres undefined)	none
CNC(=S)/N=C(/Nc1ccccc1)c1ccccc1	PfM18AAP inh-1 44 | PfM18AAP inh-2 inactive | CTSL1 counter inactive
Cc1cc2c(C)nc(N/N=C/c3ccc(F)cc3)nc2o1	PfM18AAP inh-1 46 | PfM18AAP inh-2 inactive | CTSL1 counter inactive
CCn1nc(C)c(CNC(=O)c2ccc(OC3CCN(Cc4ccccn4)CC3)cc2)c1C	none (no result: TNF death inh, p97 ATPase inh, Wee1 stabilizer, RBBP9 inh, L929 necroptosis)
Cc1cccc(-n2ncc3c2CCCC3NC(=O)CCN2CCCO2)c1C (centres undefined)	none (no result: TNF death inh, p97 ATPase inh, Wee1 stabilizer, RBBP9 inh, L929 necroptosis)
Clc1ccc(Nc2ncn[nH]2)cc1	PfM18AAP inh-1 34 | PfM18AAP inh-2 inactive | CTSL1 counter inactive
CC(=O)C1=C(O)C(=O)N(c2ccc(O)cc2)C1c1ccccc1 (centres undefined)	none (no result: TNF death inh, p97 ATPase inh, Wee1 stabilizer, RBBP9 inh, L929 necroptosis)
CCOC(=O)/C(C#N)=C1/CCCCCN1C	none
O=c1c2ccccc2cnn1Cc1n[nH]c(=S)n1-c1ccc(F)cc1	PfM18AAP inh-1 36 | PfM18AAP inh-2 inactive | CTSL1 counter inactive
O=C(COc1ccc2c(c1)CCC2)N1CCN(c2cccc(C(F)(F)F)c2)CC1	none
O=C(N/N=C/c1ccc[nH]1)c1cc2ccccc2cc1O	PfM18AAP inh-1 39 (no result: TNF death inh, p97 ATPase inh, Wee1 stabilizer, RBBP9 inh, L929 necroptosis) | PfM18AAP inh-2 inactive | CTSL1 counter inactive
COc1cccc(CNC(=O)Cn2c(=O)c3cccn3c3ccccc32)c1	none (no result: TNF death inh, p97 ATPase inh, Wee1 stabilizer, RBBP9 inh, L929 necroptosis)
C=CCNC(=O)c1sc(=S)n(-c2ccc(C(=O)OCC)cc2)c1N	PfM18AAP inh-1 42 | PfM18AAP inh-2 inactive | CTSL1 counter inactive
CCCCOc1ccc(C(=O)NNC(=O)C2C3C=CC(C3)C2C(=O)O)cc1 (centres undefined)	none (no result: TNF death inh, p97 ATPase inh, Wee1 stabilizer, RBBP9 inh, L929 necroptosis)
COCCOC(=O)c1c(C)n(C)c2ccc(OC(=O)c3c(OC)cccc3OC)cc12	PfM18AAP inh-1 36 (no result: TNF death inh, p97 ATPase inh, Wee1 stabilizer, RBBP9 inh, L929 necroptosis) | PfM18AAP inh-2 inactive | CTSL1 counter inactive
